High-throughput results as filed in PubChem BioAssay.
Only some compounds are listed: those with a hit (about 1.3% of all), similar ones and a draw of the others.
CHT inh: inhibits the human high affinity choline transporter; CHT-expressing cells, membrane potential dye, choline response; stronger effect = lower value; B-score at 10 µM; 0.86% of 310,000 active;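 active means B-score over 3 SD under the library average, and starting fluorescence ratio not unusually high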;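 further: choline stimulus applied at its EC90 after an EC20 pre-addition; B-score computed on integrated fluorescence ratio after choline addition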
Target sequence (Q9GZV3 whole entry, looked up): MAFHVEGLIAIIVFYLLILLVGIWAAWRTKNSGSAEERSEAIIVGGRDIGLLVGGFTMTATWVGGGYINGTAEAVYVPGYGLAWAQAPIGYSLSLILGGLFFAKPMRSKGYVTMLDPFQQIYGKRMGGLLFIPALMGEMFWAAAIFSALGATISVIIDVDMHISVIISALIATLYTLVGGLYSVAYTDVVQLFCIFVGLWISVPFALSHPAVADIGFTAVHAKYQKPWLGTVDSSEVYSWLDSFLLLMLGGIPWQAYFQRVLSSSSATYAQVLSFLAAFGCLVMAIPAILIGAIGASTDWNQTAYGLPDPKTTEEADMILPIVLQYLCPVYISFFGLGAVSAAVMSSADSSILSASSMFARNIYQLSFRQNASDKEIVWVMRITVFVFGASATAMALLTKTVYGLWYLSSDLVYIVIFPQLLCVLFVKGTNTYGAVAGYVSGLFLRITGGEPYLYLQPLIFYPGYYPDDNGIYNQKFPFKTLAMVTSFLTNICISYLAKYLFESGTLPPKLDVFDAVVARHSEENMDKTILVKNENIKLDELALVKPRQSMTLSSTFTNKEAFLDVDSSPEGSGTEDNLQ
CHT allo act: allosteric activators of human choline transporter CHT. Q9GZV3. CHT-expressing cells, membrane potential dye, choline EC20; stronger effect = higher value; LV-AA mutant CHT in HEK293 cells. B-score at 10 µM. 0.49% of 310,000 active. AID 488977;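 active means initial fluorescence not abnormally high and integrated response B-score, plate-corrected, over 3 SD above library mean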
procasp3 activ: procaspase-3 (human) activation; recombinant procaspase-3 D3A, Ac-DEVD-pNA absorbance 405 nm; activation, % at 8.5 µM; 0.11% of 330,000 active;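 active means activation above the mean of all tested compounds plus 3 SD, cut at about 21% in these data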
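Test system: Procaspase-3 D3A mutant, all three cleavage aspartates alanine | Dosing: Single dose, 8.5 µM nominal compound, 0.8% DMSO | Schedule: 1 h preincubation, 2 h reaction | Technique: 405 nm absorbance of p-nitroaniline, reads at 0 and 120 min | Repeats: One well per compound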
proCasp7 act: counter-screen: procaspase-7 (human) activation; AID 463210; activation, % at 8.5 µM; recombinant procaspase-7, Ac-DEVD-pNA absorbance 405 nm; D23A/D198A/D206A triple mutant, cannot self-cleave; scale: DMSO 0, 5 µM enzyme 100; P55210; 0.093% of 330,000 active;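 active means percent activation above the screen-wide mean plus 3 SD, cut at about 25% in these data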
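signal = Epi-absorbance of released pNA at 405 nm, two timepoints | assay system = Uncleavable procaspase-7 mutant enzyme | reagent = Ac-DEVD-pNA substrate, 400 µM as added | times = 1 h enzyme–compound preincubation and 2 h substrate reaction, both 25 °C | benchmarks = low DMSO alone, high DMSO plus 5 µM PC-7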
CHT activ conf: confirmation of human choline transporter (CHT) activators. CHT-expressing cells, membrane potential dye fluorescence (FDSS); % of choline EC20–EC90 response window; HEK293 expressing CHT LV-AA mutant; choline added at its EC20. shares compounds with CHT allo act. activation, % at 10 µM. 91% of 2,500 active;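 active means primary screen active, with duplicate mean activation above negative control mean plus 3 SD, cut at about 11% in these data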
HEK293 MP dye: counter-screen for CHT activators: effect in parental HEK293 cells. ratio readout change at 10 µM, hits read low. 62% of 2,500 active. membrane potential dye fluorescence (FDSS); measured after EC20 choline addition. shares compounds with CHT allo act;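 active means duplicate-averaged ratio beyond 3 SD from buffer wells, up or down, though filed actives are nearly all decreases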
Each line names hits and unclear results; the compound was inactive in the other large screens (follow-up assays come after a bar, where shown); ! = a repeat was not active.

COc1ccc([C@H]2/C=C\CN(C(=O)c3ccc(C)cc3)[C@@H](C)C(=O)N2Cc2ccc(F)cc2)cc1	none
CC(C)CC(c1nnnn1C(C)C)N1CCN(c2cccc(Cl)c2)CC1 (stereo not given)	none | CHT activ conf 25.9 | HEK293 MP dye inactive
N=c1n(CCN2CCCC2)c2ccccc2n1CC(O)c1ccco1 (stereo not given)	none | CHT activ conf 38.1 | HEK293 MP dye -24.9
CN(C)c1ccnc(Nc2ccc(O)cc2)c1C#N	CHT allo act 6.97 | CHT activ conf 52.5 | HEK293 MP dye -46.1
Cc1ccc(-n2nc3c(=O)n(C(C)C(=O)NC4CC4)nc(C)c3c2C)cc1 (stereo not given)	none
CCN1CCN(CCC(=O)Nc2ccc(F)c(F)c2)CC1	none
COC(=O)c1ccc(-c2nc(O)c3cnccn23)cc1	none | CHT activ conf 23.1 | HEK293 MP dye -37.2
Cn1c(SCC(=O)NC2CCCC2)nnc1C(F)(F)F	none (no result: CHT inh, CHT allo act)
Cc1sc2nc3ccc(N4CCCC4)nn3c(=O)c2c1C	none | CHT activ conf 38.1 | HEK293 MP dye -37.6
CC1(C)CC(N2CCCC2)=CC(=[N+]2CCCCCC2)C1	CHT allo act 8.6 | CHT activ conf 54 | HEK293 MP dye inactive
Cc1ccc(C#CC[N+]2(CC#Cc3ccc(C)cc3)CCCCC2)cc1	CHT allo act 8.71 | CHT activ conf 18.4 | HEK293 MP dye inactive
CCCN(CCC)CCCNC(=O)c1ccc(CS(=O)(=O)c2c(Cl)cccc2Cl)o1	none
CC(C)CCn1c(SCC(=O)Nc2ccccc2C(F)(F)F)nc2nccnc2c1=O	none
CC(C)(C)CN1CCC(Oc2cccc(C(=O)N3CCC[C@H]3CO)c2)CC1	none
CCCC(c1nnnn1Cc1ccco1)N1CCN(c2cc(Cl)ccc2C)CC1 (stereo not given)	CHT allo act 6.7 | CHT activ conf 35 | HEK293 MP dye inactive
Cc1cc(C)nc(/N=C(\N)Nc2ccc(S(=O)(=O)Nc3nc(C)cc(C)n3)cc2)n1	CHT allo act 8.74 | CHT activ conf 59.3 | HEK293 MP dye -58.1
Cc1cc(C)c(/C=N/NC(N)=O)c(C)c1/C=N/NC(N)=O	CHT allo act 6.41 | CHT activ conf 46.9 | HEK293 MP dye -61.7
COc1ccc(/C=C/C(=O)OCC(=O)NC(C)CCc2ccccc2)cc1OC (stereo not given)	none (no result: CHT inh, CHT allo act)
CCN(CC)Cc1cc(Nc2ccnc3cc(Cl)ccc23)ccc1O	CHT allo act 7.5! | CHT activ conf 48.2 | HEK293 MP dye -51.9
CCc1nnc(NS(=O)(=O)c2ccc(NC(=O)c3cccc4ccccc34)cc2)s1	none
C=CCn1c(SCC(=O)O)nnc1-c1cccc(Cl)c1	CHT allo act 6.65 | CHT activ conf inactive | HEK293 MP dye inactive
COc1ccc(C(=O)C[n+]2ccc3c(c2)nc(-c2ccccc2)n3C)cc1	none
CCOC(=O)c1cnc2ccc(C(=O)OC)cc2c1Nc1cccc(C(=O)O)c1	CHT allo act 10.7 | CHT activ conf 74.8 | HEK293 MP dye -74.4
O=C(CC(C(=O)O)c1ccccc1)Nc1ccccc1 (stereo not given)	none
Cc1ccccc1Nc1c(-c2ccc(N3CCOCC3)cc2)nc2ncccn12	none | CHT activ conf 25 | HEK293 MP dye -53
O=C(NCCCn1ccnc1)/C(=C\c1ccc(Br)cc1)NC(=O)c1ccccc1F	none
O=C1CC(c2cc(-c3ccccc3)no2)C1	none
O=C(O)CSc1nc2ccccc2[nH]1	none
CCOC(=O)C1(CC2CC2)CCN(Cc2cn[nH]c2-c2cccc(F)c2)CC1	none | CHT activ conf 22.4 | HEK293 MP dye inactive
CCCc1cc(NCc2ccccn2)n2c(nc3ccccc32)c1C#N	none
CN1CCN(NC(=O)c2c(-c3ccccc3)sc3ccccc23)CC1	none (no result: CHT inh, CHT allo act)
COCCCNC(=O)Cn1cnc2c(OCc3ccccc3)ncnc21	none (no result: CHT inh, CHT allo act)
CC1=CC2=NC(=O)/C(=C\c3cc(C)n(-c4ccccc4F)c3C)C(=N)N2O1	none
c1ccc(CN2CCN(CCCNc3ccc4nnc(-c5ccccc5)n4n3)CC2)cc1	CHT allo act 7.8 | CHT activ conf 54 | HEK293 MP dye -48
CCc1ccc(-c2csc3[n+]2CCN3C(C)=O)cc1	none | CHT activ conf 41.2 | HEK293 MP dye inactive
CC(C)(CN1CCN(Cc2ccccc2)CC1)NS(=O)(=O)c1ccc(Cl)cc1	CHT allo act 8.97 | CHT activ conf 21.2 | HEK293 MP dye inactive
COCCOC(=O)c1[nH]c2c(c1C)C(=O)CC(c1ccc(N(C)C)cc1)C2 (stereo not given)	none
Cc1cccc(NS(=O)(=O)c2ccc3c(c2)NC(=O)CO3)c1C	none
COc1cc(Nc2ccc(S(=O)(=O)N3CCN(C)CC3)cc2[N+](=O)[O-])cc(OC)c1	none | CHT activ conf inactive | HEK293 MP dye -21.1
C=CCN(c1ccccc1)S(=O)(=O)c1cccc(C(=O)NNC(=O)c2ccncc2)c1	none
Cc1nc2c(C)cccc2c2c1COC2	none | CHT activ conf 55.3 | HEK293 MP dye -59.5
CCOC(=O)c1ccc(NC(=S)NNC(=O)COC)cc1	none
CCc1nnc(NS(=O)(=O)c2ccc(NC(=O)c3cc(Cl)ccc3[N+](=O)[O-])cc2)s1	none (no result: procasp3 activ, proCasp7 act)
O=C(Cn1c(-c2ccccc2)c[n+]2ccsc12)c1ccc(Br)cc1	none | CHT activ conf 41.8 | HEK293 MP dye -33.9
Cc1cc(NCCCN2CCOCC2)n2nc(C)c(-c3ccccc3)c2n1	CHT allo act 9.7 | CHT activ conf 45 | HEK293 MP dye -57
O/N=C/c1cccc[n+]1CCCCCC[n+]1ccccc1/C=N/O	CHT allo act 6.38 (no result: procasp3 activ, proCasp7 act) | CHT activ conf 43.6 | HEK293 MP dye -59.6
O=[N+]([O-])c1ccc(C[n+]2cccc3c4ccccc4ccc32)cc1	CHT allo act 9.98 | CHT activ conf 74.8 | HEK293 MP dye -75.1
O=c1[nH]c2ccc(S(=O)(=O)N3CCN(C4CCCCC4)CC3)cc2[nH]c1=O	none | CHT activ conf 46.1 | HEK293 MP dye -42.3
COC(=O)CCC(=O)Nc1sc2c(c1C#N)CCCC2	CHT allo act 9.23 | CHT activ conf 24.8 | HEK293 MP dye inactive
CCOC(=O)c1ccc(-n2c(CCC(=O)O)ccc2-c2ccc(F)cc2)cc1	none
N#CC1(Cc2ccc([N+](=O)[O-])cc2)c2ccccc2C=CN1C(=O)c1ccccc1 (stereo not given)	none | CHT activ conf 27.4 | HEK293 MP dye inactive
Cc1cnc(C(=O)OCC(=O)N2c3ccccc3NC(=O)C2(C)C)cn1	none
